Shown are actives, neighbours in structure and some others; about 2.6% of the full set was active somewhere.
rRNA inh HTS: reduced GFP signal of wild-type E. coli, primary screen, bacterial rRNA inhibitor project, GFP/RFP fluorescence, OD600, single point; E. coli WT GFP vs humanized-ribosome RFP mutants, 24 h; stronger effect = lower value; DMSO median 0, no signal -100; GFP signal change (wild-type ribosome), % (concentration not given with the values); actives 1.6% (n = 350,000); AID 720706, 2013;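 active means significant combined selectivity score with lowered wild-type GFP, culture density cut under 30%, mutant RFP and density less affected; inactive means any of these conditions unmet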
RAD52 inh: RAD52 DNA annealing inhibitors, primary screen, biochemical, FRET, single point, set 2; actives 0.46% (n = 360,000); recombinant RAD52 DNA annealing, FRET fluorescence; DNA repair protein RAD52 homolog (Homo sapiens), P43351; inhibition, % at 18.7 µM;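 active means every replicate showing at least 50% inhibition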
RAD54 inh: inhibitors of human RAD54 branch migration, primary screen, biochemical, fluorescence, single point. AID 602329, 2012. actives 0.14% (n = 360,000). DNA repair and recombination protein RAD54-like (Homo sapiens), Q92698. inhibition, % at 10.4 µM. RAD54 Holliday junction branch migration, FAM/BHQ fluorescence;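 active means mean normalized replicate activity at least 40 and at least half of replicates scoring 40 or more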;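 further: 0% = median of neutral control wells and 100% = median of positive control wells; inhibitors cause a drop in the FAM fluorescence signal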
GSIS activator: GLuc luminescence reporter in INS-1E cells, primary screen for activators of glucose-dependent secretion of insulin | AID 743287, 2014 | actives 0.61% (n = 370,000) | activation, % at 16.6 µM | INS-1E GLuc reporter insulin secretion, 2-3 h;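 active means lowest replicate activation of at least 40%, so every replicate reaches that level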;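 further: 0% = median of neutral control wells and 100% = median of IBMX positive control wells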
E-sel inducer: E-selectin induction in HUVECs, primary screen, imaging, HUVEC, immunofluorescence imaging, single point; normalized: neutral wells 0, TNF-alpha wells 100; activation, % at 7.58 µM; actives 0.37% (n = 260,000); P16581; AID 686992, 2013;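 active means mean E-selectin-positive cell signal at least 10% of the positive control, reached in at least 60% of replicates, without over 20% cell loss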
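material = human umbilical vein endothelial cells (HUVEC), E-selectin induction | quantity = 3,000 cells/well | medium = EGM-2 growth medium on 0.1% gelatin-coated wells | technique = immunofluorescence imaging | read-out basis = % PE-positive cells | control set = TNF-alpha positive control, DMSO neutral control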
MLL AF4-AF9 inh: inhibitors of AF4 peptide binding to AF9, primary screen, biochemical, AlphaScreen, biotin-AF4 peptide, FLAG-AF9, single point | actives 0.47% (n = 350,000) | inhibition, % at 10 µM;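 active means every replicate reaching a set inhibition limit, whatever the replicate mean, cut at about 25% in these data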;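 further: 0% = plate neutral control median and 100% = total signal loss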
Target sequence (P42568 whole entry, looked up): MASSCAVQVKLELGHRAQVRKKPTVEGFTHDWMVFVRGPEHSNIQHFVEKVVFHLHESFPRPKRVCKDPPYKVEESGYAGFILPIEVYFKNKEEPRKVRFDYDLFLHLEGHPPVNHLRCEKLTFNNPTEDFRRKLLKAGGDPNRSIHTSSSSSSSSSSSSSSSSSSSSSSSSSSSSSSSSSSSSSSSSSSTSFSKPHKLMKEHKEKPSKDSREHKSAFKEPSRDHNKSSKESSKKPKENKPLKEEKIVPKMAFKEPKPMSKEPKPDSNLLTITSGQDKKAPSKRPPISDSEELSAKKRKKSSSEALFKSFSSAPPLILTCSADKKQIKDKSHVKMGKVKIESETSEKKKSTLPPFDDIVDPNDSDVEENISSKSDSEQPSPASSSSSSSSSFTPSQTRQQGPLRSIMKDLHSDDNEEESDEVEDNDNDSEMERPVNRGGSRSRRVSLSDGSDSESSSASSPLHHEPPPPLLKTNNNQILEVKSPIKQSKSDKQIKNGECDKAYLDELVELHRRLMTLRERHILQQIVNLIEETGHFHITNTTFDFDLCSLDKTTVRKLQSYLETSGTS
Starred values were filed as active, the others as inactive; . = no result given.

SMILES	rRNA inh HTS	RAD52 inh	RAD54 inh	GSIS activator	E-sel inducer	MLL AF4-AF9 inh
CC(=O)N1CCCc2cc(S(=O)(=O)N3CCCC(C(=O)NCc4ccccc4Cl)C3)ccc21 (centres undefined)	-8	-27	-2	-1	0	32*
Cc1cc(C(=O)Nc2cccc(O)c2)c(C)o1	.	.	8	57*	.	.
C[C@H](CO)N1C[C@H](C)[C@@H](CN(C)C)Oc2ccc(NC(=O)NC3CCCCC3)cc2C1=O	2	-3	10	-8	.	2
CCCN1[C@H](C(=O)N[C@H](C)c2ccccc2)[C@@H](CO)[C@@H]2Cn3c(cccc3=O)[C@@H]21	-2	9	.	4	0	-2
Cc1ccc(C2=NS(=O)(=O)N(C)C(C(=O)Nc3cc(C)n(CC(=O)N4CCC(C)CC4)n3)=C2)cc1	-29*	0	0	4	.	2
C[C@H]1CN([C@@H](C)CO)C(=O)Cc2cc(NC(=O)Cc3cn(C)c4ccccc34)ccc2O[C@@H]1CN(C)C(=O)Nc1ccc(C(F)(F)F)cc1	3	-4	-5	-20	50*	1
N=C1SCC(=O)N1c1ncc(Cc2ccc(F)cc2)s1	-47*	-12	-5	28	.	2
C[C@H]1CN([C@@H](C)CO)C(=O)Cc2cc(NC(=O)Cc3ccccc3)ccc2O[C@H]1CN(C)C(=O)Nc1cccc2ccccc12	-3	28	3	-23	12	-2
CC(C)(C)c1csc(NC(=O)Cc2cccs2)n1	-23*	-17	.	-10	.	-2
Cc1ccc(C(=O)Nc2scc(-c3ccccc3)c2C(=O)O)o1	-34*	-2	.	-4	-4	-3
Cc1cccc(OCCC(=O)NNC(=O)Cn2nc(C)cc2C)c1	7	1	6	-14	.	-1
CCc1nc2oc3ccccc3c(=O)c2c(=O)n1-c1ccccc1	.	.	-3	.	-1	.
C=C(C)COc1ccc(-c2nc(N)ncc2-c2ccc(OC)cc2)c(O)c1	.	.	-9	.	.	28*
c1ccc(CCNc2ncnc3c2cnn3-c2ccccc2)cc1	-53*	-7	-4	-55	.	.
COc1ccccc1S(=O)(=O)N1CC[C@@H]2[C@@H](CO)Nc3ccc(Br)cc3[C@@H]21	-30	.	-3	-15	1	.
COc1cc(C)cc(C(=O)C=Cc2ccccc2)c1O	-52*	-1	5	.	0	0
Cc1cc(N/N=C/c2ccccc2F)nc(NCc2ccccc2)n1	-30*	-40	.	.	1	5
CC(C)NC(=O)N(C)C[C@H]1Oc2ccc(NS(=O)(=O)c3ccc(F)cc3)cc2CC(=O)N([C@H](C)CO)C[C@H]1C	2	3	-1	8	0	0
C[C@H]1CCCCO[C@@H](CN(C)C(=O)c2ccncc2)[C@@H](C)CN([C@@H](C)CO)C(=O)c2cc(NC(=O)c3ccncc3)ccc2O1	1	1	2	25	0	-1
Cc1ccc(Nc2ncnc3ccccc23)cc1	2	-12	-5	17	.	1
CCC(=O)N1[C@@H](C#N)[C@H](c2ccccc2-c2ccccc2)[C@@H]1CO	2	71*	.	6	0	-2
O=C(c1cc(-c2ccc(Br)cc2)nc2ccccc12)N1CCC1	-25*	-29	-5	3	1	-6
O=C(Nc1ccccc1F)N[C@@H]1CC[C@@H](CCNS(=O)(=O)c2ccc(Cl)cc2)O[C@H]1CO	-5	-2	-2	-2	0	2
